# Measured values as given in ChEMBL document CHEMBL1140862, “Berberine analogues as a novel class of the low-density-lipoprotein receptor up-regulators: synthesis, structure-activity relationships, and cholesterol-lowering efficacy” (J Med Chem, 2009).
# Active and inactive are the calls of the source. The rule behind the calls is not given here.
# Assays:
# [1] = test system: HepG2; assay: Induction of LDLR mRNA expression in human HepG2 cells after 12 hrs by RT-PCR assay relative to untreated control; type: functional
# Outline: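 HepG2 cells kept in RPMI-1640 with 10% FBS, moved 24 h before dosing to 10% LPDS, then at ~80% confluence to RPMI-1640 with 0.5% LPDS plus compound (5.0 µg/mL in table; concentrations as indicated in figure), 12 h, 37 °C. Total RNA reverse-transcribed, TaqMan real-time PCR, comparative CT method with GAPDH reference; fold of untreated cells (=1); mean of three experiments.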
# [2] = test system: Bel-7402; assay: Induction of LDLR […] in human Bel7402 cells after 12 hrs by RT-PCR assay relative to control; type: functional, cell-based
# [3] = test system: Mus musculus; assay: Reduction of blood low density lipoprotein cholesterol level in hyperlipidemic C57BL/6J mouse at 100 mg/kg, po daily twice for 21 days relative to control; type: functional; set-up: scale not given: the % may be the effect or the level left
# Outline: (§1)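 Male C57BL/6J mice fed HFHC diet 8 weeks, then gavaged twice daily (0.2 mL saline suspension) at 100 (mg/kg)/day for 21 days (n = 8; untreated n = 6). Fasted tail-snip blood; total cholesterol and LDL-c by commercial kits relative to untreated control.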
# [4] = test system: Rattus norvegicus; assay: Reduction of blood low density lipoprotein cholesterol level in hyperlipidemic Sprague-Dawley rat at 100 mg/kg, po daily twice; type: functional, organism-based; set-up: dose 100 mg/kg; settings: TDE = time-dependent effect
# [5] = test system: Mus musculus; assay: Reduction of blood cholesterol level in hyperlipidemic C57BL/6J mouse at 100 mg/kg, po daily twice for 21 days relative to control; type: functional; set-up: scale not given: the % may be the effect or the level left; outline: as §1
# [6] = test system: HepG2; assay: Induction of LDLR protein expression in human HepG2 cells at 10 ug/mL after 12 hrs by flow cytometry; type: functional, cell-based
# Outline: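 HepG2 cells in LPDS medium treated 12 h with 10 µg/mL compound, detached, fixed in 2% paraformaldehyde at 4 °C overnight, blocked, stained on ice 1 h with rabbit polyclonal anti-LDLR (1:25), then FITC goat anti-rabbit IgG (1:50) 30 min; normal rabbit IgG background control; cell-surface fluorescence by flow cytometry.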
# [7] = test system: Rattus norvegicus; assay: Reduction of blood cholesterol level in hyperlipidemic Sprague-Dawley rat at 100 mg/kg, po daily twice; type: functional, organism-based; set-up: dose 100 mg/kg; settings: TDE = time-dependent effect
# [8] = Elimination half life in po dosed human; type: ADME, organism-based; settings: in vivo, read-out: beta t1/2 (converted)
# [9] = test system: Rattus norvegicus; assay: Reduction of blood cholesterol level in hyperlipidemic Sprague-Dawley rat at 100 mg/kg, po daily twice for 30 days relative to control; type: functional; set-up: scale not given: the % may be the effect or the level left
# Outline: (§2)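 Male Sprague-Dawley rats on HFHC diet 8 weeks, then saline suspension by gavage at 100 (mg/kg)/day, twice daily, 30 days (n = 8; untreated HFHC n = 6; normal-diet controls). Fasted tail-snip blood at end point; total cholesterol and LDL-c by commercial kits; percent reduction versus untreated HFHC control; mean ± SEM.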
# [10] = test system: Rattus norvegicus; assay: Induction of HMG-CoA reductase mRNA expression in hyperlipidemic Sprague-Dawley rat liver at 100 mg/kg, po daily twice for 30 days by RT-PCR; type: functional, organism-based; set-up: dose 100 mg/kg
# Outline: (§3)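 Male Sprague-Dawley rats (180 ± 10 g) fed HFHC diet (2% cholesterol, 10% yolk powder, 15% lard, 0.2% sodium cholate) 8 weeks, then gavaged with compound suspended in saline, 100 (mg/kg)/day, twice daily, 30 days (n = 8; untreated n = 6). Liver RNA, TaqMan real-time RT-PCR, comparative CT with GAPDH; fold of untreated HFHC control.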
# [11] = test system: Rattus norvegicus; assay: Reduction of blood low density lipoprotein cholesterol level in hyperlipidemic Sprague-Dawley rat at 100 mg/kg, po daily twice for 30 days relative to control; type: functional; set-up: scale not given: the % may be the effect or the level left; outline: as §2
# [12] = test system: Rattus norvegicus; assay: Reduction of blood low density lipoprotein cholesterol level in hyperlipidemic Sprague-Dawley rat at 100 mg/kg, po daily twice for 17 days relative to control; type: functional; set-up: scale not given: the % may be the effect or the level left
# Outline: (§4)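 Hyperlipidemic Sprague-Dawley rats (HFHC diet 8 weeks) untreated (n = 6) or gavaged twice daily with saline suspension at 100 or 300 (mg/kg)/day (n = 8 each) for 17 days; fasted tail-snip blood at end point; total cholesterol and LDL-c by commercial kits, relative to untreated control.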
# [13] = test system: Rattus norvegicus; assay: Toxicity in hyperlipidemic Sprague-Dawley rat assessed as food intake reduction at 100 mg/kg, po daily twice for 30 days; type: organism-based; set-up: dose 100 mg/kg, route oral; settings: in vivo, 720 h
# Outline: (§5)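 Hyperlipidemic Sprague-Dawley rats (HFHC diet 8 weeks) gavaged with saline suspension, 100 (mg/kg)/day twice daily, 30 days. Body weight and food intake monitored; fasted blood before and after treatment assayed with commercial kits for AST, ALT, BUN and creatinine; mean and sd.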
# [14] = test system: Mus musculus; assay: Acute toxicity in Kunming mouse assessed as kidney damage upto 5000 mg/kg, po after 14 days by hematoxylin and eosin staining; type: organism-based; set-up: dose 5000 mg/kg, route oral; settings: in vivo, 336 h
# Outline: (§6)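 Male Kunming mice (19 ± 1 g), six per group, given a single oral dose of saline (control) or compound at 250, 1000 or 5000 mg/kg. Animals weighed daily and monitored 14 days. Then sacrificed; liver, kidney, heart, lung, brain and colon fixed in 10% formaldehyde at room temperature and examined by H&E histology.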
# [15] = test system: Mus musculus; assay: Acute toxicity in po dosed Kunming mouse assessed as lung damage upto 5000 mg/kg, po after 14 days by hematoxylin and eosin staining; type: organism-based; set-up: dose 5000 mg/kg, route oral; settings: in vivo, 336 h; outline: as §6
# [16] = test system: Rattus norvegicus; assay: Reduction of blood cholesterol level in hyperlipidemic Sprague-Dawley rat at 300 mg/kg, po daily twice for 17 days relative to control; type: functional; set-up: scale not given: the % may be the effect or the level left; outline: as §4
# [17] = test system: Rattus norvegicus; assay: Induction of LDLR mRNA expression in hyperlipidemic Sprague-Dawley rat liver at 300 mg/kg, po daily twice for 17 days by RT-PCR relative to control; type: functional
# Outline: (§7)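 Hyperlipidemic male Sprague-Dawley rats (HFHC diet 8 weeks) untreated (n = 6) or gavaged twice daily with saline suspension at 100 or 300 (mg/kg)/day (n = 8 each) for 17 days. Liver total RNA, real-time RT-PCR for LDLR, GAPDH-normalized, fold of HFHC group (=1); mean ± SE, one-way ANOVA.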
# [18] = test system: Mus musculus; assay: Acute toxicity in Kunming mouse assessed as change in body weight at 250 mg/kg, po; type: organism-based; set-up: dose 250 mg/kg, route oral; settings: in vivo; outline: as §6
# [19] = test system: Rattus norvegicus; assay: Induction of LDLR mRNA expression in hyperlipidemic Sprague-Dawley rat liver at 100 mg/kg, po daily twice for 17 days by RT-PCR relative to control; type: functional, organism-based; set-up: dose 100 mg/kg; outline: as §7
# [20] = test system: Mus musculus; assay: Acute toxicity in Kunming mouse assessed as heart damage upto 5000 mg/kg, po after 14 days by hematoxylin and eosin staining; type: organism-based; set-up: dose 5000 mg/kg, route oral; settings: in vivo, 336 h; outline: as §6
# [21] = test system: Rattus norvegicus; assay: Toxicity in hyperlipidemic Sprague-Dawley rat assessed as liver and kidney function abnormalities at 100 mg/kg, po daily twice for 30 days; type: organism-based; set-up: dose 100 mg/kg, route oral; settings: in vivo, 720 h; outline: as §5
# [22] = test system: Mus musculus; assay: Acute toxicity in Kunming mouse assessed as liver damage upto 5000 mg/kg, po after 14 days by hematoxylin and eosin staining; type: organism-based; set-up: dose 5000 mg/kg, route oral; settings: in vivo, 336 h; outline: as §6
# [23] = test system: Rattus norvegicus; assay: Toxicity in hyperlipidemic Sprague-Dawley rat assessed as weight loss at 100 mg/kg, po daily twice for 30 days; type: organism-based; set-up: dose 100 mg/kg, route oral; settings: in vivo, 720 h; outline: as §5
# [24] = test system: Rattus norvegicus; assay: Reduction of blood low density lipoprotein cholesterol level in hyperlipidemic Sprague-Dawley rat at 300 mg/kg, po daily twice for 17 days relative to control; type: functional; set-up: scale not given: the % may be the effect or the level left; outline: as §4
# [25] = test system: Mus musculus; assay: Induction of LDLR mRNA expression in hyperlipidemic C57BL/6J mouse liver at 100 mg/kg, po daily twice for 21 days by RT-PCR relative to control; type: functional
# Outline: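 Male C57BL/6J mice (21 ± 2 g) fed HFHC diet 8 weeks, then gavaged twice daily with saline suspension at 100 (mg/kg)/day for 21 days (n = 8; untreated n = 6). Liver LDLR mRNA by TaqMan real-time RT-PCR, comparative CT with GAPDH, relative to untreated control.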
# [26] = test system: Mus musculus; assay: Acute toxicity in Kunming mouse assessed as colon damage upto 5000 mg/kg, po after 14 days by hematoxylin and eosin staining; type: organism-based; set-up: dose 5000 mg/kg, route oral; settings: in vivo, 336 h; outline: as §6
# [27] = test system: Rattus norvegicus; assay: Induction of LDLR mRNA expression in hyperlipidemic Sprague-Dawley rat liver at 100 mg/kg, po daily twice for 30 days by RT-PCR relative to control; type: functional; outline: as §3
# [28] = test system: Rattus norvegicus; assay: Reduction of blood cholesterol level in hyperlipidemic Sprague-Dawley rat at 100 mg/kg, po daily twice for 17 days relative to control; type: functional; set-up: scale not given: the % may be the effect or the level left; outline: as §4
# [29] = test system: Mus musculus; assay: Acute toxicity in Kunming mouse assessed as change in body weight at 1000 mg/kg, po; type: organism-based; set-up: dose 1000 mg/kg, route oral; settings: in vivo; outline: as §6
# [30] = test system: Mus musculus; assay: Acute toxicity in po dosed Kunming mouse after 14 days; type: organism-based; settings: in vivo, 336 h; outline: as §6
# [31] = test system: Mus musculus; assay: Acute toxicity in Kunming mouse assessed as brain damage upto 5000 mg/kg, po after 14 days by hematoxylin and eosin staining; type: organism-based; set-up: dose 5000 mg/kg, route oral; settings: in vivo, 336 h; outline: as §6
structure (smiles),measurement,setting,value
CC[N+]12CCc3cc4c(cc3C1Cc1ccc(OC)c(OC)c1C2)OCO4.[Br-] (stereo unspecified),fold change (FC),[1],1
COc1cc2c(cc1OC)C[N+]1(Cc3ccccc3)CCc3cc4c(cc3C1C2)OCO4.[Br-] (stereo unspecified),fold change (FC),[1],0.9
COc1ccc2c(Cc3ccccc3)c3[n+](cc2c1OC)CCc1cc2c(cc1-3)OCO2.[Br-],fold change (FC),[1],1.4
CCCCCCc1c2[n+](cc3cc(OC)c(OC)cc13)CCc1cc3c(cc1-2)OCO3.[Cl-],fold change (FC),[1],1.1
COc1ccc2cc3[n+](cc2c1OC)CCc1cc2c(cc1-3)OCO2.[Cl-] [BERBERINE CHLORIDE],Activity,[2],Active
same,Activity,[3],23.9%
same,fold change (FC),[1],2.2
same,Activity,[4],tde
same,Activity,[5],16.7%
same,Activity,[6],Active
same,Activity,[7],tde
same,half-life,[8],176 min
same,Activity,[9],27.4%
same,Activity,[10],inactive
same,Activity,[11],31.6%
COc1ccc2c(c1OC)CN1CCc3cc4c(cc3[C@@H]1C2)OCO4 [CANADINE],fold change (FC),[1],1
COc1cc2c(cc1O)-c1cc3ccc(OC)c(OC)c3c[n+]1CC2.[I-] [COLUMBAMINE IODIDE],fold change (FC),[1],1
COc1cc2cc3[n+](cc2cc1OC)CCc1cc2c(cc1-3)OCO2.[Cl-] [PSEUDOBERBERINE],Activity,[12],31%
same,Activity,[13],Non-toxic
same,Activity,[14],Non-toxic
same,Activity,[3],39%
same,Activity,[15],Non-toxic
same,fold change (FC),[1],3.5
same,Activity,[16],46.3%
same,fold change (FC),[17],4.8
same,Activity,[4],tde
same,Activity,[18],Non-toxic
same,Activity,[19],Active
same,Activity,[20],Non-toxic
same,Activity,[5],29.7%
same,Activity,[21],Non-toxic
same,Activity,[22],Non-toxic
same,Activity,[23],Non-toxic
same,Activity,[24],53.6%
same,fold change (FC),[25],3.2
same,Activity,[6],Active
same,Activity,[26],Non-toxic
same,Activity,[7],tde
same,Activity,[9],42.6%
same,fold change (FC),[27],2.9
same,Activity,[10],inactive
same,Activity,[28],28.5%
same,Activity,[29],Non-toxic
same,Activity,[30],Non-toxic
same,Activity,[11],49.4%
same,Activity,[31],Non-toxic
